According to ChEMBL document CHEMBL4321835, “Could Dissecting the Molecular Framework of β-Lactam Integrin Ligands Enhance Selectivity?” (J Med Chem, 2019):
The source made the active and inactive calls. No cut-off for these calls is given here.

How the values were obtained:
Integrin alpha-V/beta-3 [1] = target: T1, Integrin alpha-V/beta-3 (Homo sapiens, UniProt P05106+P06756); experiment: Agonist activity at alphaVbeta3 integrin receptor in human SK-MEL-24 cells assessed as increase in cell adhesion to wells coated with compound by passive absorption in absence of fibronectin; format: cell-based
Method in brief: (§1)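 Compounds were coated onto wells by passive absorption, with no FN present. Adhesion of SK-MEL-24 or Saos-2 cells was compared with BSA-coated wells. Mean ± SEM from three independent experiments run in quadruplicate; Newman-Keuls test after ANOVA.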

Integrin alpha-5/beta-1 [2] = target: T2, Integrin alpha-5/beta-1 (Homo sapiens, UniProt P05556+P08648); experiment: Activity at alpha5beta1 integrin receptor in human K562 cells assessed as effect on fibronectin-induced cell adhesion pre-incubated for 30 mins; format: cell-based
Method in brief: (§2)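 Integrin-mediated adhesion. αvβ3: SK-MEL-24 cells adhering to FN. α5β1: K562 cells adhering to FN. α4β1: Jurkat E6.1 cells adhering to VCAM-1. Values are mean ± SD, n=3.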

[3] = target: Mitogen-activated protein kinase; ERK1/ERK2 (Homo sapiens) (UniProt P27361+P28482); experiment: Activation of ERK1/2 phosphorylation in HEK293 cells at 1 nM to 100 nM incubated for 1 hr by Western blot analysis; format: cell-based
Method in brief: (§3)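 HEK293 cells were transfected with plasmids coding αv and β3 subunits; untransfected HEK293 served as negative control and FN as positive control. ERK1/2 phosphorylation was quantified by band densitometry against vehicle. Mean ± SEM, n=5; Newman-Keuls test after ANOVA.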

Integrin alpha-5/beta-1 [4] = target: T2, Integrin alpha-5/beta-1; experiment: Binding affinity to alpha5beta1 integrin receptor (unknown origin) incubated fro 30 mins by competitive solid-phase binding assay; format: protein-complex assay
Method in brief: (§4)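 Competitive solid-phase binding assay using FN for αvβ3 and α5β1, giving IC50. Mean ± SEM, n=3.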

Integrin alpha-V/beta-3 [5] = target: T1, Integrin alpha-V/beta-3; experiment: Agonist activity at alphaVbeta3 integrin receptor (unknown origin) expressed in HEK293 cells assessed as induction of ERK1/2 phosphorylation at 1 nM to 100 nM incubated for 1 hr by Western blot analysis; format: cell-based; method in brief: as §3
Integrin alpha-4/beta-1 [6] = target: T3, Integrin alpha-4/beta-1 (Homo sapiens, UniProt P05556+P13612); experiment: Binding affinity to alpha4beta1 integrin receptor (unknown origin) incubated for 1 hr by scintillation proximity binding assay; format: protein-complex assay
Method in brief: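 Scintillation proximity binding assay for α4β1, giving IC50. Mean ± SEM, n=3.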

Integrin alpha-V/beta-3 [7] = target: T1, Integrin alpha-V/beta-3; experiment: Agonist activity at alphaVbeta3 integrin receptor in human Saos-2 cells assessed as increase in fibronectin-induced cell adhesion pre-incubated for 30 mins; format: cell-based
Integrin alpha-V/beta-3 [8] = target: T1, Integrin alpha-V/beta-3; experiment: Agonist activity at alphaVbeta3 integrin receptor in human Saos-2 cells assessed as increase in cell adhesion to wells coated with compound by passive absorption in absence of fibronectin; format: cell-based; method in brief: as §1
Integrin alpha-V/beta-3 [9] = target: T1, Integrin alpha-V/beta-3; experiment: Agonist activity at alphaVbeta3 integrin receptor in human SK-MEL-24 cells assessed as increase in fibronectin-induced cell adhesion pre-incubated for 30 mins; format: cell-based; method in brief: as §2
Integrin alpha-4/beta-1 [10] = target: T3, Integrin alpha-4/beta-1; experiment: Agonist activity at alpha4beta1 integrin receptor in human Jurkat E6.1 cells assessed as increase in VCAM1-induced cell adhesion pre-incubated for 30 mins; format: cell-based; method in brief: as §2
Integrin alpha-V/beta-3 [11] = target: T1, Integrin alpha-V/beta-3; experiment: Agonist activity at alphaVbeta3 integrin receptor in human Saos-2 cells assessed as increase in fibronectin-induced cell adhesion at 10 ug/ml added 10 mins after pre-incubation with neutralizing antibody to integrin alphaV-subunit; format: cell-based
Method in brief: (§5)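 Neutralizing antibody against the αv subunit was added to SK-MEL-24 or Saos-2 cells 10 min before the compounds (10 μg/mL). Adhesion was then measured.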

Integrin alpha-V/beta-3 [12] = target: T1, Integrin alpha-V/beta-3; experiment: Binding affinity to alphaVbeta3 integrin receptor (unknown origin) incubated fro 30 mins by competitive solid-phase binding assay; format: protein-complex assay; method in brief: as §4
Integrin alpha-V/beta-3 [13] = target: T1, Integrin alpha-V/beta-3; experiment: Agonist activity at alphaVbeta3 integrin receptor in human SK-MEL-24 cells assessed as increase in fibronectin-induced cell adhesion at 10 ug/ml added 10 mins after pre-incubation with neutralizing antibody to integrin alphaV-subunit; format: cell-based; method in brief: as §5
Integrin alpha-4/beta-1 [14] = target: T3, Integrin alpha-4/beta-1; experiment: Activity at alpha4beta1 integrin receptor in human Jurkat E6.1 cells assessed as effect on VCAM1-induced cell adhesion pre-incubated for 30 mins; format: cell-based; method in brief: as §2
Integrin alpha-5/beta-1 [15] = target: T2, Integrin alpha-5/beta-1; experiment: Antagonist activity at alpha5beta1 integrin receptor in human K562 cells assessed as reduction in fibronectin-induced cell adhesion pre-incubated for 30 mins; format: cell-based; method in brief: as §2
Integrin alpha-V/beta-3 [16] = target: T1, Integrin alpha-V/beta-3; experiment: Activity at alphaVbeta3 integrin receptor in human SK-MEL-24 cells assessed as effect on fibronectin-induced cell adhesion pre-incubated for 30 mins; format: cell-based; method in brief: as §2
Integrin alpha-4/beta-1 [17] = target: T3, Integrin alpha-4/beta-1; experiment: Agonist activity at alpha4beta1 integrin receptor in human Jurkat E6.1 cells assessed as increase in VCAM1-induced cell adhesion at 10 ug/ml pre-incubated for 30 mins in presence of 10 ug/ml neutralizing antibody to alpha4 integrin subunit; format: cell-based
Integrin alpha-4/beta-1 [18] = target: T3, Integrin alpha-4/beta-1; experiment: Agonist activity at alpha4beta1 integrin receptor in human Jurkat E6.1 cells assessed as induction of ERK1/2 phosphorylation incubated for 1 hr by Western blot analysis; format: cell-based
Method in brief: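 Jurkat cells (α4β1) were treated across a concentration range with VCAM-1 as positive control. ERK1/2 phosphorylation was quantified by band densitometry against vehicle. Mean ± SEM, n=5; Newman-Keuls test after ANOVA.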

Integrin alpha-5/beta-1 [19] = target: T2, Integrin alpha-5/beta-1; experiment: Agonist activity at alpha5beta1 integrin receptor in human K562 cells assessed as increase in fibronectin-induced cell adhesion pre-incubated for 30 mins; format: cell-based; method in brief: as §2
Integrin alpha-5/beta-1 [20] = target: T2, Integrin alpha-5/beta-1; experiment: Antagonist activity at alpha5beta1 integrin receptor in human K562 cells assessed as reduction in fibronection-induced ERK1/2 phosphorylation at 1 nM to 100 nM pre-incubated for 1 hr before fibronectin stimulation for 1 hr by Western blot analysis; format: cell-based
Method in brief: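 K562 cells (α5β1) were treated with compound and stimulated with FN. FN-induced ERK1/2 phosphorylation was quantified by band densitometry against vehicle and FN. Mean ± SEM, n=5; Newman-Keuls test after ANOVA.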

Row | Activity (Integrin alpha-5/beta-1 [2]) [µM] | IC50 (Integrin alpha-5/beta-1 [4]) [nM] | IC50 (Integrin alpha-4/beta-1 [6]) [nM] | IC50 (Integrin alpha-V/beta-3 [12]) [nM] | Activity (Integrin alpha-4/beta-1 [14]) [µM] | IC50 (Integrin alpha-5/beta-1 [15]) [nM] | Activity (Integrin alpha-V/beta-3 [16]) [µM] | Structure (SMILES) | other results
1 | > 5 | > 1000 | 294 | 29 |  |  |  | O=C(O)/C=C1/CC(=O)N1 | Activity (Integrin alpha-V/beta-3 [1]): Active; Activity [3]: inactive; Activity (Integrin alpha-V/beta-3 [5]): Active; EC50 (Integrin alpha-V/beta-3 [7]): 154 nM; Activity (Integrin alpha-V/beta-3 [8]): Active; EC50 (Integrin alpha-V/beta-3 [9]): 75.6 nM; EC50 (Integrin alpha-4/beta-1 [10]): 255 nM; Activity (Integrin alpha-V/beta-3 [11]): inactive; Activity (Integrin alpha-V/beta-3 [13]): inactive
2 |  | 409 | > 1000 | > 1000 | > 5 | 419 | > 5 | Cc1ccccc1C(=O)N1C(=O)CC1CC(=O)O (stereo not given) | 
3 |  |  |  |  | > 5 |  |  | O=C(O)CC1CC(=O)N1 (stereo not given) | 
4 |  |  |  |  | > 5 |  | > 5 | Cc1ccccc1NC(=O)N1C(=O)CC1CC(=O)NCC(=O)O (stereo not given) | 
5 | > 5 |  |  |  |  |  | > 5 | Cc1ccccc1NC(=O)N1C(=O)CC1CC(=O)O (stereo not given) | 
6 | > 5 | > 1000 | > 1000 | 9.5 | > 5 |  |  | Cc1ccccc1NC(=O)NCCC(=O)O | Activity (Integrin alpha-V/beta-3 [1]): Active; Activity [3]: inactive; Activity (Integrin alpha-V/beta-3 [5]): Active; EC50 (Integrin alpha-V/beta-3 [7]): 984 nM; Activity (Integrin alpha-V/beta-3 [8]): Active; EC50 (Integrin alpha-V/beta-3 [9]): 29.9 nM; Activity (Integrin alpha-V/beta-3 [11]): inactive; Activity (Integrin alpha-V/beta-3 [13]): inactive
7 | > 5 |  |  |  | > 5 |  | > 5 | NCc1ccc(NC(=O)N2C(=O)C[C@@H]2C(=O)O)cc1 | 
8 | > 5 |  |  |  | > 5 |  | > 5 | Cc1ccccc1NC(=O)N1C(=O)C[C@@H]1C(=O)O | 
9 |  | 136 | 18.9 | > 1000 |  |  |  | Cc1ccccc1NC(=O)N1CCC[C@H]1C(=O)O | EC50 (Integrin alpha-V/beta-3 [9]): 2880 nM; Activity (Integrin alpha-4/beta-1 [17]): inactive; EC50 (Integrin alpha-4/beta-1 [10]): 10 nM; Activity (Integrin alpha-4/beta-1 [18]): Dose-dependent effect; EC50 (Integrin alpha-5/beta-1 [19]): 140 nM
10 |  | 11.9 | > 1000 | > 1000 | > 5 | 96.9 | > 5 | Cc1ccccc1NC(=O)N1C(=O)C[C@@H]1C(=O)NCCC(=O)O | 
11 |  |  |  |  | > 5 | 1110 | > 5 | O=C(O)CNC(=O)CC1CC(=O)N1 (stereo not given) | 
12 | > 5 |  |  |  |  |  | > 5 | Cc1ccccc1NC(=O)N1CCC1=O | EC50 (Integrin alpha-4/beta-1 [10]): 976 nM
13 |  | 59.3 | > 1000 | > 1000 | > 5 | 41.5 | > 5 | Cc1ccccc1C(=O)N1C(=O)C[C@H]1C(=O)O | inhibition (Integrin alpha-5/beta-1 [20]): Active
14 |  |  |  |  | > 5 |  | > 5 | NCc1ccc(NC(=O)N2C(=O)C[C@H]2C(=O)O)cc1 | 
15 |  | > 1000 | > 1000 | 3.4 | > 5 | 3510 |  | Cc1ccccc1NC(=O)NCC(=O)O | Activity (Integrin alpha-V/beta-3 [1]): Active; Activity [3]: inactive; Activity (Integrin alpha-V/beta-3 [5]): Active; EC50 (Integrin alpha-V/beta-3 [7]): 299 nM; Activity (Integrin alpha-V/beta-3 [8]): Active; EC50 (Integrin alpha-V/beta-3 [9]): 84.8 nM; Activity (Integrin alpha-V/beta-3 [11]): inactive; Activity (Integrin alpha-V/beta-3 [13]): inactive
